Source: ChEMBL document CHEMBL1142960, “Synthesis and structure-activity relationships for 2,4-dinitrobenzamide-5-mustards as prodrugs for the Escherichia coli nfsB nitroreductase in gene therapy” (J Med Chem, 2007)
≈ marks a conversion by molar mass, not a printed value.

Assays:
V79 [1] = assay: Antiproliferative activity against chinese hamster wild-type V79 NTR-ve cells after 18 hrs; type: functional, cell-based; details: Cricetulus griseus, V79, 18 h
V79 [2] = assay: Antiproliferative activity against chinese hamster V79 NTRpuro cells after 18 hrs; type: functional, cell-based; details: Cricetulus griseus, V79, 18 h
V79 [3] = assay: Selectivity ratio of IC50 for V79 NTR-ve cells to IC50 for V79 NTRpuro cells; type: functional, Cricetulus griseus
EMT6 [4] = assay: Antiproliferative activity against mouse wild type EMT6 NTR-ve cells after 18 hrs; type: functional, cell-based; details: EMT6, 18 h
EMT6 [5] = assay: Antiproliferative activity against mouse EMT6 NTRpuro cells after 18 hrs; type: functional, cell-based; details: EMT6, 18 h
EMT6 [6] = assay: Selectivity ratio of IC50 for EMT6 NTR-ve cells to IC50 forEMT6 NTRpuro cells; type: functional, Mus musculus
WiDr [7] = assay: Antiproliferative activity against human wild type WiDr NTR-ve cells after 18 hrs; type: functional, cell-based
WiDr [8] = assay: Antiproliferative activity against human WiDr NTRneo cells after 18 hrs; type: functional, cell-based
WiDr [9] = assay: Selectivity ratio of IC50 for WiDr NTR-ve cells to IC50 for WiDr NTRneo cells; type: functional, Homo sapiens
[10] = Antiproliferative activity against human wild type Skov3 NTR-ve cells after 18 hrs; type: functional, cell-based
[11] = Antiproliferative activity against human Skov3 NTRneo cells after 18 hrs; type: functional, cell-based; details: SK-OV-3, 18 h
[12] = Selectivity ratio of IC50 for Skov3 NTR-ve cells to IC50 for Skov3 NTRneo cells; type: functional, Homo sapiens
[13] = Solubility in alpha MEM; type: physicochemical
How it was run: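 Solubility (mM) in α-MEM with 5% fetal calf serum at ambient temperature, measured by HPLC.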

[14] = Stability in alpha MEM at 37 degC after 24 hrs; type: physicochemical; details: read-out: Stability
How it was run: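 Percent parent compound remaining, by HPLC, after holding in α-MEM with 5% fetal calf serum at 37 °C for 24 h.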

SMILES	IC50 (V79 [1]) [µM]	IC50 (V79 [2]) [µM]	Ratio IC50 (V79 [3])	IC50 (EMT6 [4]) [µM]	IC50 (EMT6 [5]) [µM]	Ratio IC50 (EMT6 [6])	IC50 (WiDr [7]) [µM]	IC50 (WiDr [8]) [µM]	Ratio IC50 (WiDr [9])	IC50 [10] [µM]	IC50 [11] [µM]	Ratio IC50 [12]	solubility [13] [µM]	remaining at 24 h [14] [%]
O=C(NCCCn1ccnc1)c1cc(N(CCCl)CCCl)c([N+](=O)[O-])cc1[N+](=O)[O-]	174	32	7.4	187	45	41	106	37	2.9	474	18	26	19000 (≈ 8730 µg/mL)	70
CN(C)CCNC(=O)c1cc(N(CCCl)CCCl)c([N+](=O)[O-])cc1[N+](=O)[O-]	89	81	1.1	62	35	1.8	62	66	0.9	246	44	6		103
NCCNC(=O)c1cc(N(CCCl)CCCl)c([N+](=O)[O-])cc1[N+](=O)[O-]	462	52	11	124	0.37	413	180	5.9	38	417	6.8	69	9200 (≈ 3630 µg/mL)	99
CS(=O)(=O)OCCN(CCBr)c1cc(C(=O)NO)c([N+](=O)[O-])cc1[N+](=O)[O-]	97	0.9	112	63	0.41	156	113	1.16	100	146	1.44	115	1500 (≈ 707 µg/mL)	48
O=C(NCCCN1CCOCC1)c1cc(N(CCBr)CCBr)c([N+](=O)[O-])cc1[N+](=O)[O-]	148	16	9.2	56	16	3.6	134	57	2.4	272	34	7.3	860 (≈ 488 µg/mL)	74
O=C(O)CCNC(=O)c1cc(N(CCBr)CCBr)c([N+](=O)[O-])cc1[N+](=O)[O-]	54	13	45	40	2.4	17	40	7.6	4.8	67	7.6	12	8400 (≈ 4300 µg/mL)	
CS(=O)(=O)NC(=O)c1cc(N(CCCl)CCCl)c([N+](=O)[O-])cc1[N+](=O)[O-]	328	237	1.5	450	278	2	1310	223	5.4	1040	160	6.7	17000 (≈ 7300 µg/mL)	100
CS(=O)(=O)c1cc([N+](=O)[O-])c(N(CCCl)CCCl)cc1C(=O)NCC(O)CO (stereo not drawn)	843	427	2.3	1200	189	6.4	1980	994	2	2320	745	3.3	16000 (≈ 7330 µg/mL)	106
O=C(NCCn1ccnc1)c1cc(N(CCCl)CCCl)c([N+](=O)[O-])cc1[N+](=O)[O-]	273	46	6.6	178	2.6	52	163	11	18	438	4.1	140	500 (≈ 223 µg/mL)	94
COC(=O)CCNC(=O)c1cc(N(CCBr)CCBr)c([N+](=O)[O-])cc1[N+](=O)[O-]	52	1.1	45	76	0.59	149	80	2.1	47	110	2.3	49	280 (≈ 147 µg/mL)	70
CC(O)CNC(=O)c1cc(N(CCCl)CCCl)c([N+](=O)[O-])cc1[N+](=O)[O-] (stereo not drawn)	438	21	21	593	2.6	233	586	19	30	705	9.5	75	1200 (≈ 491 µg/mL)	107
O=C(O)CCNC(=O)c1cc(N(CCCl)CCCl)c([N+](=O)[O-])cc1[N+](=O)[O-]	4890	470	9.5	4630	424	13	6390	1810	3.5	5720	643	11		
O=C(NC(CO)(CO)CO)c1cc(N(CCCl)CCCl)c([N+](=O)[O-])cc1[N+](=O)[O-]	1050	13	91	693	0.45	1530	700	9.8	61	970	4.2	205	1800 (≈ 819 µg/mL)	97
CS(=O)(=O)OCCN(CCCl)c1cc(C(=O)NCC(O)CO)c([N+](=O)[O-])cc1[N+](=O)[O-] (stereo not drawn)				1210	3.81	344	1230	6	328	1380	5	286	2100 (≈ 1020 µg/mL)	74
CS(=O)(=O)c1cc([N+](=O)[O-])c(N(CCCl)CCCl)cc1C(N)=O	> 50	> 50		> 50	> 50		> 50	> 50		> 50	> 50		60 (≈ 23.1 µg/mL)	74
O=C(NO)c1cc(N(CCBr)CCBr)c([N+](=O)[O-])cc1[N+](=O)[O-]	34	0.2	180	33	0.07	500	45	0.39	92	59	0.31	180	1200 (≈ 547 µg/mL)	69
